Each structure is given as a SMILES string.

Series [1] can be described thus: ABTS radical scavenging activity assessed as Trolox equivalent antioxidant capacity at 1 mM by spectrophotometry. It is filed as physicochemical. Particulars: 1000 µM. The gist of the method:
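ABTS radical cation made from 7 mM ABTS with 2.45 mM potassium persulfate, kept dark at room temperature 12 h. Diluted in PBS pH 7.4 to A734 0.70 and equilibrated at 30 °C. Methanol sample solutions (0.3–2 mM) were added to diluted ABTS. Percent inhibition at 734 nm versus methanol blank, plotted against concentration relative to Trolox; three determinations.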

Series [2] deals with Xanthine dehydrogenase/oxidase (Homo sapiens, UniProt P47989). Put plainly: Inhibition of xanthine oxidase-mediated formation of uric acid by spectrophotometry. Summed up: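 Xanthine 100 μM in 0.1 M phosphate buffer pH 7.8 with 0.04 units/mL XOD, incubated 10 min at room temperature. Compounds added at several concentrations before enzyme; IC50 from regression lines.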
Sequence of Xanthine dehydrogenase/oxidase (P47989 whole entry): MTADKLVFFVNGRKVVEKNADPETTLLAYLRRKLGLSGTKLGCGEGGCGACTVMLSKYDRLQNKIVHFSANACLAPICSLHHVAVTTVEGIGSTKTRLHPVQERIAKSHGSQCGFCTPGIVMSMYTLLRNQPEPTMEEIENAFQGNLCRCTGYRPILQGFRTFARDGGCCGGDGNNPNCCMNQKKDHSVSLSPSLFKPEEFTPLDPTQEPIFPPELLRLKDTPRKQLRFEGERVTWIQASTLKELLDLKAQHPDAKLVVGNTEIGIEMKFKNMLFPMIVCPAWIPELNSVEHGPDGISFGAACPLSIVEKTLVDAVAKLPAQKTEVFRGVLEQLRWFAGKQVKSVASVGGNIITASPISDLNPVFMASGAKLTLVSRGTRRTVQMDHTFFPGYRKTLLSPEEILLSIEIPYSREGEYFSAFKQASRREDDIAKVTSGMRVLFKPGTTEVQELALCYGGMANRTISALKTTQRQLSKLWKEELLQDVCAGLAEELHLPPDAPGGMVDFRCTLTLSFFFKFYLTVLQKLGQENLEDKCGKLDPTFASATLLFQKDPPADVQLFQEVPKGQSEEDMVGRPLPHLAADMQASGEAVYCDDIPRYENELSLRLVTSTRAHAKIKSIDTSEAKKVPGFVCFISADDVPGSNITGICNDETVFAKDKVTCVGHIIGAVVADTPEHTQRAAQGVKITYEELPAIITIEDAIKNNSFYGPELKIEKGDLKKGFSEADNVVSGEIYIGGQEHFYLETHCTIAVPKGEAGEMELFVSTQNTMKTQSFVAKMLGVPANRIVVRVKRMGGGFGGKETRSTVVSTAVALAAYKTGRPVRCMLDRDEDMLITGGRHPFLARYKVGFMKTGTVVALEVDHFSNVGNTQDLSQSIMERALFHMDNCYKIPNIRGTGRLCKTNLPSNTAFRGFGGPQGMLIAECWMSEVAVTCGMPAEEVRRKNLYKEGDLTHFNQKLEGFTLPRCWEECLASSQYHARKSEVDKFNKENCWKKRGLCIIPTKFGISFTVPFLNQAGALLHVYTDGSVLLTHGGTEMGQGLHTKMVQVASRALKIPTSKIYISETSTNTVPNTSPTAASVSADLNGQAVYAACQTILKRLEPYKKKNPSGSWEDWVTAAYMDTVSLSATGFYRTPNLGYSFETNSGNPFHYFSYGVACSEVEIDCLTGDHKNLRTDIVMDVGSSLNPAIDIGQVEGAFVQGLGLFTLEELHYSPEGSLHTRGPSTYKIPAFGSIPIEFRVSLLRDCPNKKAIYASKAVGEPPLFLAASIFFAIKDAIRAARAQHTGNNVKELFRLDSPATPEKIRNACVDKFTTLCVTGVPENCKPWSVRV

For `C[C@@H]1O[C@@H](Oc2c(-c3ccc(O)c(O)c3)oc3cc(O)cc(O)c3c2=O)[C@H](O)[C@H](O)[C@H]1O` [QUERCITRIN], the Activity in series [1] turned out to be 0.854 mM. In series [2], this compound registered an IC50 of 14.7 µM.
Taken in the same sequence, the figures for `O=C/C=C/c1ccc(O)c(O)c1` [CAFFEOYL ALDEHYDE] were 0.713 mM and 31.5 µM.
Taken in the same sequence, the figures for `C[C@@H]1O[C@@H](OC[C@H]2O[C@@H](Oc3cc(O)c4c(=O)c(O)c(-c5cc(O)c(O)c(O)c5)oc4c3)[C@H](O)[C@@H](O)[C@@H]2O)[C@H](O)[C@H](O)[C@H]1O` were 1.42 mM and 6.13 µM.
In the same order, the values of `COC(=O)c1ccc(O)c(O)c1` [METHYL PROTOCATECHUATE] are 0.855 mM and 29.6 µM.
As for `O=c1c(O)c(-c2cc(O)c(O)c(O)c2)oc2cc(O[C@@H]3O[C@H](CO[C@@H]4O[C@H](CO)[C@@H](O)[C@H](O)[C@H]4O)[C@@H](O)[C@H](O)[C@H]3O)cc(O)c12`, in series [1], the Activity came out at 1.62 mM. Besides, half-maximal inhibition in series [2] (IC50) required 6.52 µM.
Taken in the same sequence, the figures for `O=c1c(O[C@@H]2O[C@H](CO)[C@@H](O)[C@H](O)[C@H]2O)c(-c2ccc(O)c(O)c2)oc2cc(O)cc(O)c12` [ISOQUERCETIN] were 0.757 mM and above 50 µM.
Turning to `O=c1c(O)c(-c2ccc(O)c(O)c2)oc2cc(O)cc(O)c12` [QUERCETIN], the Activity in series [1] is 2.6 mM.
Take `COC(=O)c1cc(O)c(O)c(O)c1` [GALLIC ACID METHYL ESTER]: in series [1], the Activity is 1.154 mM. The compound further gave an IC50 in series [2] of 15.5 µM.
In the case of `COC(=O)c1ccc(O)cc1` [METHYLPARABEN], in series [1], the Activity was 0.147 mM. In series [2], this compound gave an IC50 above 50 µM.
In the case of `COc1ccc(C=O)cc1O` [ISOVANILLIN], the Activity in series [1] is 0.144 mM. In addition, the IC50 in series [2] is above 50 µM.
In the same order, the values of `O=c1c(O[C@@H]2O[C@H](CO)C(O)[C@H](O)[C@H]2O)c(-c2ccc(O)c(O)c2)oc2cc(O)cc(O)c12` (single isomer, unassigned) [ISOQUERCETIN] are 1.1 mM and 26.3 µM.
